{"source": "PubChem BioAssay AID1748", "about": "(Sanford-Burnham Center for Chemical Genomics, 2009)", "test_system": "MCF7 TRAIL potentiation, ATPlite luminescence, 24 h", "assay": "sensitizers of TRAIL-resistant MCF7 to apoptosis – cell-based, ATPlite luminescence, 24 h, confirmation (AID 1748)", "conditions": "stronger effect = higher value", "outline": "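Measured by: ATPlite luminescence | Assay system: TRAIL-resistant MCF7 cells | Schedule: 24 h settling, 4 h compound, 24 h TRAIL, 37 °C | Probe or stimulus: TRAIL, added after compound pretreatment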", "key": {"[1]": {"conditions": "compound alone 1.25 uM, at 1.25 µM"}, "[2]": {"conditions": "compound alone 2.5 uM, at 2.5 µM"}, "[3]": {"conditions": "compound alone, no TRAIL, at 5 µM"}, "[4]": {"conditions": "compound plus TRAIL 1.25 uM, at 1.25 µM"}, "[5]": {"conditions": "compound plus TRAIL 2.5 uM, at 2.5 µM"}}, "note": "Active and inactive are the calls of the source.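 How the source made its calls: active means Cell killing by compound with TRAIL above both separate effects added together, at all three tested doses; inactive means the rest.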", "data": [{"smiles": "CSc1nc(-c2ccc(C)cc2)nc(C(Cl)Cl)n1", "values": [{"measurement": "cytotoxicity with TRAIL", "setting": "at 5 µM", "value": "57% (inactive)"}, {"measurement": "cytotoxicity", "setting": "[1]", "value": 0, "unit": "%"}, {"measurement": "cytotoxicity", "setting": "[2]", "value": 8, "unit": "%"}, {"measurement": "cytotoxicity", "setting": "[3]", "value": 26, "unit": "%"}, {"measurement": "cytotoxicity with TRAIL", "setting": "[4]", "value": 37, "unit": "%"}, {"measurement": "cytotoxicity with TRAIL", "setting": "[5]", "value": 48, "unit": "%"}]}, {"smiles": "CCSc1nc(-c2ccccc2)nc(C(Cl)Cl)n1", "values": [{"measurement": "cytotoxicity with TRAIL", "setting": "at 5 µM", "value": 72, "unit": "%"}, {"measurement": "cytotoxicity", "setting": "[1]", "value": 0, "unit": "%"}, {"measurement": "cytotoxicity", "setting": "[2]", "value": 0, "unit": "%"}, {"measurement": "cytotoxicity", "setting": "[3]", "value": 28, "unit": "%"}, {"measurement": "cytotoxicity with TRAIL", "setting": "[4]", "value": 44, "unit": "%"}, {"measurement": "cytotoxicity with TRAIL", "setting": "[5]", "value": 52, "unit": "%"}]}, {"smiles": "CSc1nc(-c2ccccc2)nc(C(Cl)Cl)n1", "values": [{"measurement": "cytotoxicity with TRAIL", "setting": "at 5 µM", "value": "82% (inactive)"}, {"measurement": "cytotoxicity", "setting": "[1]", "value": 0, "unit": "%"}, {"measurement": "cytotoxicity", "setting": "[2]", "value": 36, "unit": "%"}, {"measurement": "cytotoxicity", "setting": "[3]", "value": 55, "unit": "%"}, {"measurement": "cytotoxicity with TRAIL", "setting": "[4]", "value": 55, "unit": "%"}, {"measurement": "cytotoxicity with TRAIL", "setting": "[5]", "value": 74, "unit": "%"}]}]}
